Here are results for five molecules from ChEMBL document CHEMBL4007460, “17β-Hydroxywithanolides as Sensitizers of Renal Carcinoma Cells to Tumor Necrosis Factor-α Related Apoptosis Inducing Ligand (TRAIL) Mediated Apoptosis: Structure-Activity Relationships” (J Med Chem, 2017).

The structures appear in SMILES notation. pIC50: −log10 of the molar value. Calls of active or inactive are those of the source. The rule behind the calls is not given here.

Series [1] concerns ACHN. Nature of the series: Sensitization of TRAIL-induced apoptosis in human ACHN cells assessed as reduction in cell viability preincubated for 2 hrs followed by addition of TRAIL measured after 18 hrs by MTS assay. In kind it is functional, cell-based. Put shortly: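 ACHN cells were seeded at 5000/well and rested overnight at 37 °C, in RPMI with 5% FCS, glutamine, NEAA, pyruvate, HEPES and 2-mercaptoethanol. Compound pretreatment ran 2 h, then TRAIL was added to 50 ng/mL for 18 h at 37 °C. Viability was read by MTS (2 h, A490). IC50 values (cell number reduced 50%) came from dose-response curves; triplicates, at least 3 independent experiments, ± SD.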
For orientation: Tetrazolium dyes change colour on reduction, which living cells bring about.

In a further series the test system is CAKI-1. Nature of the series: Sensitization of TRAIL-induced apoptosis in human Caki1 cells assessed as reduction in cell viability at 125 to 500 nM preincubated for 2 hrs followed by addition of TRAIL measured after 18 hrs by MTS assay. The class given is functional, cell-based. Put shortly: (§1)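 Caki-1, SN12C or UO-31 renal cells seeded 5000/well, grown overnight at 37 °C, pretreated with compound across a concentration range for 2 h, then TRAIL 50 ng/mL added for 18 h more at 37 °C. Medium: RPMI, 5% FCS with supplements. Viable cells by MTS (2 h, A490); growth inhibition = (media − treatment)/media ×100. Triplicate, ≥3 experiments.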

The test system of the next series is SN12C. Nature of the series: Sensitization of TRAIL-induced apoptosis in human SN12C cells assessed as reduction in cell viability at 125 to 500 nM preincubated for 2 hrs followed by addition of TRAIL measured after 18 hrs by MTS assay. The class given is functional, cell-based. An outline of the steps:
as §1

A further series relates to UO-31. Nature of the series: Sensitization of TRAIL-induced apoptosis in human UO31 cells assessed as reduction in cell viability at 125 to 500 nM preincubated for 2 hrs followed by addition of TRAIL measured after 18 hrs by MTS assay. The class given is functional, cell-based. An outline of the steps: as §1
Series [2] deals with ACHN. Put plainly: Sensitization of TRAIL-induced apoptosis in human ACHN cells assessed as increase in caspase8 activation at 125 to 1000 nM preincubated for overnight followed by addition of TRAIL for 90 mins measured after 18 hrs by Western blot analysis. The class given is functional, cell-based. An outline of the steps:
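ACHN cells plated 1.5×10^6/well, grown overnight, treated overnight (18 h) with compound at 125–1000 nM, then TRAIL for 90 min before RIPA lysis (with zVAD-FMK). 20 μg protein immunoblotted for pro- and cleaved caspase-8 and caspase-3; GAPDH loading control. TRAIL given as 200 ng/mL in methods, 50 ng/mL in legend.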
(In western blotting, separated proteins are transferred to a membrane and probed.)

The subject of series [3] is ACHN. Put plainly: Cytotoxicity in human ACHN cells assessed as viable cells at 1250 to 5000 nM after 48 hrs by MTS assay. The class given is cell-based. Conditions: 5 µM.
Series [4] concerns ACHN. Put plainly: Induction of CHOP expression in human ACHN cells at 2.5 to 5 uM measured after 24 hrs by Western blotting method. The class given is functional, cell-based.
For series [5], the system named is ACHN. Put plainly: Induction of BIP expression in human ACHN cells at 2.5 to 5 uM measured after 24 hrs by Western blotting method. In kind it is functional, cell-based.
Series [6] deals with ACHN. Put plainly: Induction of HSP70 expression in human ACHN cells at 2.5 to 5 uM measured after 24 hrs by Western blotting method. In kind it is functional, cell-based.
A short description of series [7]: Glutathione reactivity in DMSO assessed as formation of MIchael adduct with GSH at pH 7.4 after 24 hrs in presence of NAC by HPLC method. Put shortly: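 Withanolide (2.12 μM in DMSO, 0.5 mL) mixed with equal volume of 4.24 μM GSH or NAC solution at pH 7.4, 37 °C. Aliquots taken at 0, 0.5, 2, 4, 8, 24 h, stored −80 °C; unreacted withanolide quantified by C18 HPLC (H2O with 40 mM NH4OAc–MeOH gradient, UV 230 nm) using peak area.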

Series [8] deals with ACHN. Put plainly: Induction of DR5 expression in human ACHN cells by Western blotting method. In kind it is functional, cell-based.
Series [9] concerns ACHN. Put plainly: Reduction cFLIP level in human ACHN cells at 125 to 1000 nM after 18 hrs by Western blot analysis.
In series [10] the test system is ACHN. Put plainly: Reduction cFLIP level in human ACHN cells at 500 nM after 18 hrs by Western blot analysis. In kind it is functional, cell-based. Put shortly: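 ACHN cells (RPMI, 5% FBS) plated 1.5×10^6/well, grown overnight at 37 °C, then exposed to compound at 500 nM for 18 h. Lysed in RIPA with protease/phosphatase inhibitors and zVAD-FMK; 20 μg protein per lane immunoblotted with anti-FLIP (7F10); GAPDH as loading control.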

Series [11] relates to ACHN. Nature of the series: Sensitization of TRAIL-induced apoptosis in human ACHN cells assessed as increase in caspase8 activation at 125 to 1000 nM preincubated for overnight followed by addition of TRAIL for 90 mins measured after 6 hrs by Western blot analysis. The class given is functional, cell-based.
For series [12], the system named is ACHN. Put plainly: Cytotoxicity in human ACHN cells assessed as reduce cell number after 48 hrs by MTS assay. The class given is cell-based. Put shortly: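 ACHN cells exposed to compound for 48 h at 37 °C; viable cell number by MTS read-out. Triplicate determinations; IC50 (concentration reducing cell number by 50%) from 3 independent experiments, ± SD.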

In series [13] the test system is ACHN. Put plainly: Reduction cFLIP level in human ACHN cells at 125 to 1000 nM after 16 hrs by Western blot analysis. In kind it is functional, cell-based.

Take `CC1=C(CO)C(=O)O[C@@H]([C@@H](C)[C@H]2CC[C@H]3[C@@H]4C[C@H]5O[C@]56[C@@H](O)C=CC(=O)[C@]6(C)[C@H]4CC[C@]23C)C1` [WITHAFERIN A]: the negative-log IC50 (pIC50) (commonly the IC50 on a negative log10 scale, so that one unit is a factor of ten) in the series with ACHN [1] was less than 5.70. Besides, the outcome in the series on CAKI-1, in the series on SN12C, with UO-31, with ACHN [2], with ACHN [8] and in the series with ACHN [9] was inactive. Besides, the Activity entry in the series with ACHN [3] is on record as “Toxic”. Besides, the outcome (with ACHN [4]; with ACHN [5]; in the series on ACHN [6]; in series [7]) was Active.
Consider `CC(=O)OC[C@]12CC[C@H]3[C@@H](C[C@H]4O[C@]45CC=CC(=O)[C@]35C)[C@]1(O)CC[C@@]2(O)[C@@](C)(O)[C@H]1CC(C)=C(C)C(=O)O1`, for which, in the series with ACHN [1], the negative logarithm of the IC50 (pIC50) was 6.79. The result in the series with CAKI-1, in the series with SN12C, in the series with UO-31, in the series on ACHN [10], in the series with ACHN [2] and in the series with ACHN [11] was Active. Moreover, in series [7], the result was Active. Also, the values for the Activity entry with ACHN [3] and in the series on ACHN [12] were “Non-Toxic” and “Toxic”, respectively. Further, the result in the series with ACHN [4], in the series with ACHN [5], in the series on ACHN [6] and with ACHN [8] was inactive.
With `CC1=C(C)C(=O)O[C@@H]([C@](C)(O)[C@]2(O)CC[C@@]3(O)[C@@H]4C[C@H]5O[C@]56[C@H](O)C=CC(=O)[C@]6(C)[C@H]4CC[C@]23C)C1`, in the series on ACHN [1], the pIC50 was 7.17. For the same molecule, the result (in the series with CAKI-1; in the series with SN12C; in the series on UO-31; with ACHN [10]; in the series with ACHN [2]; in series [7]) was Active. The Activity result is given as “Non-Toxic” in the series on ACHN [3] and “Toxic” with ACHN [12]. In addition, the result in the series with ACHN [8] was inactive.
In the case of `CC1=C(C)C(=O)O[C@@H]([C@](C)(O)[C@]2(O)CC[C@@]3(O)[C@@H]4C[C@H]5O[C@]56CC=CC(=O)[C@]6(C)[C@H]4CC[C@]23C)C1` [WITHANOLIDE E], in the series on ACHN [1], the pIC50 is 6.31. In addition, the result (in the series with CAKI-1; in the series on SN12C; with UO-31; with ACHN [10]; in the series on ACHN [2]; in [7]) was Active. In addition, the values for the Activity result in the series with ACHN [3] and in the series with ACHN [12] were “Non-Toxic” and “Toxic”, respectively. The outcome in the series with ACHN [4], in the series on ACHN [5], with ACHN [6] and in the series with ACHN [8] was inactive.
For `CC(=O)OCC1=C(C)C[C@H]([C@@H](C)[C@H]2CC[C@H]3[C@@H]4C[C@H]5O[C@]56[C@H](OC(C)=O)C=CC(=O)[C@]6(C)[C@H]4CC[C@]23C)OC1=O`, the outcome in the series with ACHN [13] was inactive. For the same molecule, the outcome with ACHN [4], in the series with ACHN [5] and in the series on ACHN [6] was Active.
